Measurements published in ChEMBL document CHEMBL1142957, “Total structure and inhibition of tumor cell proliferation of laxaphycins” (J Med Chem, 2007).

Tests used:
CEM-VLB [1] = assay: Interaction index, ratio of IC50 for CEM/VLB100 cells in presence of 0.2 uM laxaphycin A/IC50 for CEM/VLB100 cells; format: functional, Homo sapiens
CEM-VLB [2] = assay: Interaction index, ratio of IC50 for CEM/VLB100 cells in presence of 0.4 uM laxaphycin A/IC50 for CEM/VLB100 cells; format: functional, Homo sapiens
CEM-VLB [3] = assay: Interaction index, ratio of IC50 for CEM/VLB100 cells in presence of 1 uM laxaphycin A/IC50 for CEM/VLB100 cells; format: functional, Homo sapiens
CEM-VLB [4] = assay: Interaction index, ratio of IC50 for CEM/VLB100 cells in presence of 2 uM laxaphycin A/IC50 for CEM/VLB100 cells; format: functional, Homo sapiens
[5] = Cytotoxicity against human PA1 cells after 48 hrs by RRT; format: cell-based; settings: pa-1, 48 h
In short: (§1)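 Adherent lines in supplemented Glutamax MEM, 37 °C, 5% CO2. Seeded 5 × 10³ cells/well, adhered 16 h, then treated 48 h continuously, alone or in combination, in 0.5% DMSO (solvent control). Resazurin 25 µg/mL in MEM added, 1 h at 37 °C, fluorescence 530/590 nm. Survival = % of control after blank subtraction; IC50 from concentration–survival curve. Two independent assays in triplicate.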

[6] = Cytotoxicity against human PA1 cells after 48 hrs by Hoechst 33342 assay; format: cell-based; settings: pa-1, 48 h
In short: (§2)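 Adherent lines in Glutamax MEM with Earle's salts, FCS, vitamins, pyruvate, NEAA, glutamine, gentamycin. Seeded 5 × 10³ cells/well, adhered 16 h, then 48 h continuous exposure in 0.5% DMSO (solvent control). After resazurin read, cells PBS-rinsed and stored at −80 °C. Then thawed and given 30 µg/mL Hoechst 33342 in Tris pH 7.4/EDTA/NaCl buffer, 1 h at 37 °C, fluorescence 360/460 nm (DNA ∝ biomass). Two independent assays in triplicate, mean ± SD.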

[7] = Cytotoxicity against human […] cells after 48 hrs by RRT; format: cell-based; in short: as §1
[8] = Cytotoxicity against human […] cells after 48 hrs by Hoechst 33342 assay; format: cell-based; in short: as §2
[9] = Cytotoxicity against human M4Beu cells after 48 hrs by RRT; format: cell-based; in short: as §1
[10] = Cytotoxicity against human M4Beu cells after 48 hrs by Hoechst 33342 assay; format: cell-based; in short: as §2
MCF7 [11] = assay: Cytotoxicity against human MCF7 cells after 48 hrs by RRT; format: cell-based; settings: MCF7, 48 h; in short: as §1
MCF7 [12] = assay: Cytotoxicity against human MCF7 cells after 48 hrs by Hoechst 33342 assay; format: cell-based; settings: MCF7, 48 h; in short: as §2
DLD-1 [13] = assay: Cytotoxicity against human DLD1cells after 48 hrs by RRT; format: cell-based; settings: dld-1, 48 h; in short: as §1
DLD-1 [14] = assay: Cytotoxicity against human DLD1cells after 48 hrs by Hoechst 33342 assay; format: cell-based; settings: dld-1, 48 h; in short: as §2
PC-3 [15] = assay: Cytotoxicity against human androgen-resistant PC3 cells after 48 hrs by RRT; format: cell-based; settings: PC-3, 48 h; in short: as §1
PC-3 [16] = assay: Cytotoxicity against human androgen-resistant PC3 cells after 48 hrs by Hoechst 33342 assay; format: cell-based; settings: PC-3, 48 h; in short: as §2
[17] = Cytotoxicity against human fibroblasts after 48 hrs by RRT; format: cell-based; settings: fibroblast; in short: as §1
[18] = Cytotoxicity against human fibroblasts after 48 hrs by Hoechst 33342 assay; format: cell-based; settings: fibroblast; in short: as §2
L929 [19] = assay: Cytotoxicity against mouse L929 cells after 48 hrs by RRT; format: cell-based; settings: l929, 48 h; in short: as §1
L929 [20] = assay: Cytotoxicity against mouse L929 cells after 48 hrs by Hoechst 33342 assay; format: cell-based; settings: l929, 48 h; in short: as §2
CCRF-CEM [21] = assay: Cytotoxicity against drug-sensitive CCRF-CEM cells after 72 hrs; format: cell-based; settings: Homo sapiens
In short: (§3)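 Leukemic lymphoblasts (parent CCRF-CEM, Pgp-overexpressing CEM/VLB100, topo II-altered CEM/VM-1) grown in RPMI 1640 with 10% FCS and antibiotics, 37 °C, 5% CO2. Serial dilutions in medium added to 2 × 10⁵ cells/mL for 3 days, medium not renewed. Survivors counted on a Coulter counter. Triplicate, averaged.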

[22] = Cytotoxicity against vinblastine-resistant CEM/VLB100 cells after 72 hrs; format: cell-based; settings: Homo sapiens, CEM/VLB100, 72 h; in short: as §3
[23] = Cytotoxicity against teniposide-resistant CEM/VM1 cells after 72 hrs; format: cell-based; settings: Homo sapiens, CEM-VM1, 72 h; in short: as §3
CCRF-CEM [24] = assay: Ratio of IC50 for vinblastine-resistant CEM/VLB100 cells over IC50 for drug-sensitive CCRF-CEM cells; format: functional, Homo sapiens
CCRF-CEM [25] = assay: Ratio of IC50 for teniposide-resistant CEM/VM1 cells over IC50 for drug-sensitive CCRF-CEM cells; format: functional, Homo sapiens
CCRF-CEM [26] = assay: Antiproliferative activity against drug-sensitive CCRF-CEM cells after 72 hrs in presence of 0.2 uM laxaphycin A; format: functional, cell-based; settings: Homo sapiens; in short: as §3
CCRF-CEM [27] = assay: Antiproliferative activity against drug-sensitive CCRF-CEM cells after 72 hrs in presence of 0.4 uM laxaphycin A; format: functional, cell-based; settings: Homo sapiens; in short: as §3
CCRF-CEM [28] = assay: Antiproliferative activity against drug-sensitive CCRF-CEM cells after 72 hrs in presence of 1 uM laxaphycin A; format: functional, cell-based; settings: Homo sapiens; in short: as §3
CCRF-CEM [29] = assay: Antiproliferative activity against drug-sensitive CCRF-CEM cells after 72 hrs in presence of 2 uM laxaphycin A; format: functional, cell-based; settings: Homo sapiens; in short: as §3
CEM-VLB [30] = assay: Antiproliferative activity against vinblastine-resistant CEM/VLB100 after 72 hrs in presence of 0.2 uM laxaphycin A; format: functional, cell-based; settings: Homo sapiens; in short: as §3
CEM-VLB [31] = assay: Antiproliferative activity against vinblastine-resistant CEM/VLB100 after 72 hrs in presence of 0.4 uM laxaphycin A; format: functional, cell-based; settings: Homo sapiens; in short: as §3
CEM-VLB [32] = assay: Antiproliferative activity against vinblastine-resistant CEM/VLB100 after 72 hrs in presence of 1 uM laxaphycin A; format: functional, cell-based; settings: Homo sapiens; in short: as §3
CEM-VLB [33] = assay: Antiproliferative activity against vinblastine-resistant CEM/VLB100 after 72 hrs in presence of 2 uM laxaphycin A; format: functional, cell-based; settings: Homo sapiens; in short: as §3
CEM-VM1 [34] = assay: Antiproliferative activity against teniposide-resistant CEM/VM1 after 72 hrs in presence of 0.2 uM laxaphycin A; format: functional, cell-based; settings: Homo sapiens, CEM-VM1, 72 h; in short: as §3
CEM-VM1 [35] = assay: Antiproliferative activity against teniposide-resistant CEM/VM1 after 72 hrs in presence of 0.4 uM laxaphycin A; format: functional, cell-based; settings: Homo sapiens, CEM-VM1, 72 h; in short: as §3
CEM-VM1 [36] = assay: Antiproliferative activity against teniposide-resistant CEM/VM1 after 72 hrs in presence of 1 uM laxaphycin A; format: functional, cell-based; settings: Homo sapiens, CEM-VM1, 72 h; in short: as §3
CEM-VM1 [37] = assay: Antiproliferative activity against teniposide-resistant CEM/VM1 after 72 hrs in presence of 2 uM laxaphycin A; format: functional, cell-based; settings: Homo sapiens, CEM-VM1, 72 h; in short: as §3
DLD-1 [38] = assay: Survival of human DLD1 cells at 2 uM after 48 hrs by RRT assay; format: functional
In short: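 Adherent cells cultured in Glutamax Eagle's MEM with Earle's salts, fetal calf serum, vitamins, pyruvate, nonessential amino acids, glutamine and gentamycin at 37 °C, 5% CO2. Seeded 5 × 10³ cells/well, 16 h adhesion, then 48 h continuous exposure in 0.5% DMSO, alone or combined. Resazurin (25 µg/mL in MEM) added for 1 h at 37 °C, fluorescence 530/590 nm; survival as percentage of solvent controls after blank subtraction; two independent experiments in triplicate, averaged.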

DLD-1 [39] = assay: Increase in cytotoxicity in human DLD1 cells at 2 uM after 48 hrs in presence of 1 uM laxaphycin A by RRT assay; format: cell-based; settings: dld-1, 48 h; in short: as §1
DLD-1 [40] = assay: Increase in cytotoxicity in human DLD1 cells at 2 uM after 48 hrs in presence of 1.5 uM laxaphycin A by RRT assay; format: cell-based; settings: dld-1, 48 h; in short: as §1
DLD-1 [41] = assay: Increase in cytotoxicity in human DLD1 cells at 2 uM after 48 hrs in presence of 2 uM laxaphycin A by RRT assay; format: cell-based; settings: dld-1, 48 h; in short: as §1
CCRF-CEM [42] = assay: Interaction index, ratio of IC50 for CCRF-CEM cells in presence of 0.2 uM laxaphycin A/IC50 for CCRF-CEM cells; format: functional, Homo sapiens
CCRF-CEM [43] = assay: Interaction index, ratio of IC50 for CCRF-CEM cells in presence of 0.4 uM laxaphycin A/IC50 for CCRF-CEM cells; format: functional, Homo sapiens
CCRF-CEM [44] = assay: Interaction index, ratio of IC50 for CCRF-CEM cells in presence of 1 uM laxaphycin A/IC50 for CCRF-CEM cells; format: functional, Homo sapiens
CCRF-CEM [45] = assay: Interaction index, ratio of IC50 for CCRF-CEM cells in presence of 2 uM laxaphycin A/IC50 for CCRF-CEM cells; format: functional, Homo sapiens
CEM-VM1 [46] = assay: Interaction index, ratio of IC50 for CEM/VM1 cells in presence of 0.2 uM laxaphycin A/IC50 for CEM/VM1 cells; format: functional, Homo sapiens
CEM-VM1 [47] = assay: Interaction index, ratio of IC50 for CEM/VM1 cells in presence of 0.4 uM laxaphycin A/IC50 for CEM/VM1 cells; format: functional, Homo sapiens
CEM-VM1 [48] = assay: Interaction index, ratio of IC50 for CEM/VM1 cells in presence of 1 uM laxaphycin A/IC50 for CEM/VM1 cells; format: functional, Homo sapiens
CEM-VM1 [49] = assay: Interaction index, ratio of IC50 for CEM/VM1 cells in presence of 2 uM laxaphycin A/IC50 for CEM/VM1 cells; format: functional, Homo sapiens

For `CCCCCCC[C@@H]1CC(=O)N[C@@H](C(C)C)C(=O)N[C@@H]([C@@H](O)C(C)C)C(=O)N[C@@H](C)C(=O)N[C@H]([C@@H](O)C(C)C)C(=O)N[C@@H](CCC(N)=O)C(=O)N(C)[C@@H]([C@@H](C)CC)C(=O)N[C@H]([C@@H](O)C(N)=O)C(=O)N[C@@H]([C@@H](C)O)C(=O)N2CCC[C@H]2C(=O)N[C@H](CC(C)C)C(=O)N[C@@H]([C@@H](C)O)C(=O)N1` [LAXAPHYCIN B], the “Ratio IC50” value (CEM-VLB [1]) was 0.9, the “Ratio IC50” value (CEM-VLB [2]) was 0.56 and the “Ratio IC50” value (CEM-VLB [3]) was 0.35. For the same compound, the “Ratio IC50” value (CEM-VLB [4]) was 0.32, the Activity [5] was “Dose-dependent effect” and the Activity [6] was “Dose-dependent effect”. For the same compound, the Activity [7] was “Dose-dependent effect”, the Activity [8] was “Dose-dependent effect” and the IC50 [9] was 400 nM. The IC50 [10] was 300 nM, the IC50 (MCF7 [11]) was 1000 nM and the IC50 (MCF7 [12]) was 500 nM. For the same compound, the Activity (DLD-1 [13]) was “Dose-dependent effect”, the Activity (DLD-1 [14]) was “Dose-dependent effect” and the IC50 (PC-3 [15]) was 800 nM. The IC50 (PC-3 [16]) was 580 nM, the Activity [17] was “Dose-dependent effect” and the Activity [18] was “Dose-dependent effect”. For the same compound, the Activity (L929 [19]) was “Dose-dependent effect”, the Activity (L929 [20]) was “Dose-dependent effect” and the IC50 (CCRF-CEM [21]) was 1110 nM. For the same compound, the IC50 [22] was 1020 nM, the IC50 [23] was 1370 nM and the “Ratio IC50” value (CCRF-CEM [24]) was 0.9. For the same compound, the “Ratio IC50” value (CCRF-CEM [25]) was 1.2, the IC50 (CCRF-CEM [26]) was 620 nM and the IC50 (CCRF-CEM [27]) was 500 nM. It also gave an IC50 (CCRF-CEM [28]) of 410 nM, an IC50 (CCRF-CEM [29]) of 350 nM and an IC50 (CEM-VLB [30]) of 920 nM. The IC50 (CEM-VLB [31]) was 570 nM, the IC50 (CEM-VLB [32]) was 360 nM and the IC50 (CEM-VLB [33]) was 330 nM. For the same compound, the IC50 (CEM-VM1 [34]) was 720 nM, the IC50 (CEM-VM1 [35]) was 600 nM and the IC50 (CEM-VM1 [36]) was 430 nM. The IC50 (CEM-VM1 [37]) was 410 nM, the Activity (DLD-1 [38]) was 90% and the Activity (DLD-1 [39]) was “Active”. For the same compound, the Activity (DLD-1 [40]) was “Active”, the Activity (DLD-1 [41]) was “Active” and the “Ratio IC50” value (CCRF-CEM [42]) was 0.56. The “Ratio IC50” value (CCRF-CEM [43]) was 0.45, the “Ratio IC50” value (CCRF-CEM [44]) was 0.41 and the “Ratio IC50” value (CCRF-CEM [45]) was 0.32. The “Ratio IC50” value (CEM-VM1 [46]) was 0.53, the “Ratio IC50” value (CEM-VM1 [47]) was 0.44 and the “Ratio IC50” value (CEM-VM1 [48]) was 0.32. For the same compound, the “Ratio IC50” value (CEM-VM1 [49]) was 0.3.
